# Compound activity from PubChem BioAssay.
# A selection: hits, their analogues and other compounds. The true share with any hit is near 6.4%.
# CHOP inh: inhibitors of CHOP induction in ER stress response | CHO-K1 CHOP-promoter luciferase, tunicamycin-induced, 15-18 h | inhibition, % at 10 µM | hit rate 3.8% among 220,000;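 active means compounds that reduced the stress-induced luciferase reporter signal by more than about 70% of percent inhibition, limit read from the data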;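 further: 0% = tunicamycin plus vehicle and 100% = wells without tunicamycin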
# MPTP block: permeability transition pore inhibition; isolated mouse mitochondria, Ca2+ swelling absorbance, 30 min; inhibition, % at 10 µM; hit rate 1.4% among 360,000; AID 602449;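 active means inhibition of 50% or more, scaled per plate between neutral and stimulator controls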;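 further: 0% = DMSO wells given calcium and 100% = 1 mM EGTA wells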
# GRIN3A LBD mod: modulates the human NR3A ligand-binding domain; NR3A LBD differential scanning fluorimetry, Tm shift; 0% = protein alone, 100% = glycine-bound protein; Tm shift relative to glycine control, % at 25 µM; hit rate 2.5% among 340,000;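 active means melting temperature shift of at least 10% of the positive control shift, at one fixed dose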
# WT yeast gro inh: growth inhibition of WT yeast, mitochondrial fusion screen; mitochondrial fusion phenotypic screen, WT strain; inhibition, % at 10 µM; hit rate 2.1% among 190,000; AID 1362; in the data active means inhibition above about 58%; tested in S. cerevisiae
# TbMetRS inhib: Trypanosoma brucei MetRS inhibition; inhibition, % at 11.9 µM; hit rate 0.4% among 360,000; AID 624268; purified T. brucei MetRS, ATP depletion, Kinase-Glo luminescence;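 active means inhibition above a per-plate cutoff of the control wells' mean inhibition plus 3 SD, cut at about 5.5% in these data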;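 further: 0% = DMSO wells median and 100% = median of wells with control inhibitor compound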
#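 Assay system: T. brucei methionyl-tRNA synthetase, purified | Medium: HEPES buffer with MgCl2, KCl, DTT, spermine, BSA, pyrophosphatase | Compound: 11.9 µM single point | Incubation: 15 min enzyme-compound preincubation, 2 h reaction, 10 min detection, 25 °C | Measured by: Kinase-Glo luciferase luminescence reporting remaining unconsumed ATP | Measure: % inhibition normalized to control-well medians | Replication: Singlicate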
# EBV gp42 block: blocks Epstein-Barr virus glycoprotein 42 binding; Q1HVG2; Fluorescence polarization binding assay, mP read-out; inhibition, % (tested at 21.74 µM); hit rate 0.42% among 220,000; in the data active means inhibition above about 50%
# Target sequence (Q1HVG2 whole entry, looked up): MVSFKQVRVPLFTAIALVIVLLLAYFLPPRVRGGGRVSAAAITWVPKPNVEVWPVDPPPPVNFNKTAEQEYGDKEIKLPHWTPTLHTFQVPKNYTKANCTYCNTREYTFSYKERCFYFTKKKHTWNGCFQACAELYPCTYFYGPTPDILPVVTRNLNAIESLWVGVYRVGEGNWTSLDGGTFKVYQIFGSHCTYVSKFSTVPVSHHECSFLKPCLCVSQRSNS
# * hit, by the source's call; . = no result shown.
SMILES,CHOP inh,MPTP block,GRIN3A LBD mod,WT yeast gro inh,TbMetRS inhib,EBV gp42 block
COc1ccc2nc(NC(=O)c3cccc(-c4cc5ccccc5oc4=O)c3)sc2c1,105.4*,0.9,8.5,3.4,-0.1,-1.0
COc1ccc(-c2csc3ncnc(N4CCN(c5cccc(OC)c5)CC4)c23)cc1,.,-0.1,0.1,.,-0.1,.
CC(C(=O)NC1CCCCCC1)N(c1ccccc1)S(C)(=O)=O (configuration not stated),-23.9,-0.1,-0.7,-4.5,0.0,-20.1
COC(=O)C1=C(Nc2ccc(C)cc2)C=C(C)C(C(=O)OC)C1c1ccc(OC)cc1 (configuration not stated),-9.0,3.7,-2.7,70.3*,-0.8,5.1
CC1=NOC(=O)/C1=C\c1ccc(-c2ccccc2Br)o1,-17.1,2.8,7.6,72.4*,0.0,-4.1
CC(C)c1nc(N2CCOCC2)c(C#N)c2c1CCC2,72.4*,2.3,2.1,-2.0,1.4,0.9
O=C(c1ccccc1Br)N1CCn2c1nc1ccccc12,21.5,-4.3,-1.4,2.9,-0.6,10.0
O=C(N/N=C/c1cccnc1)c1ccccc1Cl,.,0.4,-0.2,.,-0.1,.
Cc1nnc2sc(-c3ccc(N(C)C)cc3)nn2c1=O,.,1.3,-0.4,.,-0.7,.
O=C(C(c1ccccc1)c1ccccc1)N1CCN(Cc2ccc(Br)cc2)CC1,80.6*,3.1,-12.6,.,-0.1,-11.7
Cc1cccc(-c2nnc(SCc3ccccc3)o2)c1,3.4,-0.4,2.1,65.0*,0.1,-30.5
CCN1CCc2nc3sc(C(=O)N4CCc5ccccc5C4)c(N)c3cc2C1,.,-0.9,1.0,.,-0.1,.
COc1ccc(/C=N/NC(=O)c2[nH]c3ccc(Br)cc3c2-c2ccccc2)c(C(=O)O)c1OC,-26.2,0.7,-2.2,.,1.5,8.6
CCN1CCN(CCCNC(=O)CCCn2nc(C)c3sc4ccccc4c3c2=O)CC1,.,-1.2,0.1,.,-0.3,.
CCN(Cc1ccccc1)c1ccc(/C=N/NC(=S)NC(C)C)cc1,56.5,7.0,-5.7,68.9*,0.0,-15.5
O=C(Cn1c(O)c(N=NC(=O)c2ccncc2)c2ccccc21)Nc1ccccc1,-12.1,.,-3.4,.,.,-11.7
CN(C)CCNC(=O)COc1ccc(C23CC4CC(CC(C4)C2)C3)cc1,41.3,-0.3,-4.3,95.8*,-0.5,-23.2
CC1=CSC2=NC(=O)/C(=C\c3cccn3-c3ccc([N+](=O)[O-])cc3)C(=N)N12,87.3*,5.4,-6.3,24.7,-0.3,14.5
COc1ccc(C(=O)Nc2nc3ccc(S(C)(=O)=O)cc3s2)cc1,-3.2,1.0,10.4*,-11.3,0.5,-11.6
CCCOc1ccc(N2C(=O)CC(N(CCc3ccc(OC)cc3)C(=O)c3cccc(F)c3)C2=O)cc1 (configuration not stated),23.4,2.9,-5.4,-7.3,-1.4,-15.5
O=C1CSC(=S)N1/N=C/c1ccc(O)c(O)c1O,21.3,3.5,0.3,.,0.4,69.9*
O=C(CSc1nc2c(c(=O)n1-c1ccc(Br)cc1)SCC2)Nc1nccs1,-6.8,-2.4,5.9,26.5,-1.4,7.4
Cc1ccc(/C=C2\SC(=S)N(CCC(=O)Nc3cccnc3)C2=O)cc1,.,2.7,1.9,.,-0.3,.
Cc1ccc(C(Sc2ccccc2)C(Cn2cncn2)C(=O)c2ccccc2)cc1 (configuration not stated),93.4*,-4.2,1.3,24.9,-0.3,2.1
COc1ccc(-c2cc(C(=O)N3CCCC(C(F)(F)F)C3)c3ccccc3n2)cc1OC (configuration not stated),.,-1.1,18.1*,.,-0.3,.
SMILES,CHOP inh,MPTP block,GRIN3A LBD mod,WT yeast gro inh,TbMetRS inhib,EBV gp42 block
CN(CC(=O)Nc1cccc(F)c1)C(=O)c1ccc2c(=O)n3c(nc2c1)CCC3,.,-2.9,0.6,.,0.1,.
NC(=O)c1sc2nc(N3CCCCC3)c3c(c2c1N)CCCC3,92.5*,-1.3,0.1,17.4,-1.7,-5.8
O=C(N=Nc1c(O)[nH]c2ccccc12)c1cc(-c2ccc(F)cc2)n[nH]1,28.2,1.0,19.3*,-13.1,1.9,61.5*
COc1ccc(S(=O)(=O)N2CCCN(CC(=O)Nc3cc(NC(C)=O)ccc3OC)CC2)cc1,18.3,-0.8,0.9,-9.7,-0.8,-12.2
COc1ccc(C2(CCN=Cc3ccc(N(C)C)cc3)CCOC(C)(C)C2)cc1 (configuration not stated),-3.4,3.8,-2.9,.,-0.3,-25.5
CCOc1nc(Nc2ccc(OC)c(Cl)c2)nc(N2CCN(c3ccc(OC)cc3)CC2)n1,73.5*,2.1,-4.2,34.8,-1.0,-11.5
Cc1ccc(C(=O)Nc2nc(=O)[nH]s2)cc1,-20.9,0.0,-0.9,-10.8,-0.2,-9.2
Cc1ccc(CNC(=O)Cn2c(=O)c3sccc3n(Cc3ccc([N+](=O)[O-])cc3)c2=O)cc1,55.1,-2.6,30.6*,-3.2,-0.6,-6.2
CCc1ccc(NC(=O)CCn2cccc2)cc1,24.3,0.4,-0.2,1.9,0.1,-0.4
Oc1ccc2ccccc2c1CNc1ccc(Br)cn1,.,3.0,24.8*,.,2.7,.
COc1ccc(OCC(O)Cn2c(=N)n(Cc3ccccc3)c3ccccc32)cc1 (configuration not stated),56.4,5.7,1.0,-0.9,0.1,2.0
Cc1ccccc1NC(=O)COC(=O)c1cc[n+]([O-])cc1,.,-3.7,3.2,.,-0.2,.
NNC(=O)c1[nH]c2ccc(Cl)cc2c1-c1ccccc1,-27.7,0.9,-0.3,.,0.7,-3.2
O=C(NCCC1=CCCCC1)C(=O)NCC(c1ccco1)N1CCN(c2ccccc2)CC1 (configuration not stated),94.3*,31.4,-14.8,15.8,-0.3,-10.5
O=[N+]([O-])c1ccc(CN2CCCCCC2)cc1,.,0.2,-1.2,.,-0.3,.
COc1ccc(CCNC(=O)C/C(C)=N/NC(=O)C23CC4CC(CC(C4)C2)C3)cc1OC,23.5,-0.1,29.9*,-11.9,-0.1,-11.3
Cc1cc(C)c(C)c(S(=O)(=O)N2CCC(C(=O)Nc3ccc(S(=O)(=O)N4CCOCC4)cc3)CC2)c1C,.,4.8,18.6*,.,-0.3,.
Cc1noc(C)c1COc1ccccc1C(=O)NNC(=O)c1ccc(F)cc1,.,-1.2,1.6,.,0.7,.
COc1ccc(CN2CCc3c([nH]c4ccccc34)C2)c(OC)c1C,.,1.3,1.6,.,2.9,.
NC(N)=NS(=O)(=O)c1ccc(N/C=C\C(=O)c2ccncc2)cc1,3.4,-1.2,243.9*,-13.5,-0.1,-13.9
C=CCn1c(SCC(=O)NC(=O)NCc2ccco2)nc2sc(CC)cc2c1=O,82.7*,0.9,-0.2,2.3,-0.4,1.3
Cc1cc2c(cc1S(=O)(=O)N1CCN(c3ccccc3)CC1)OCC(=O)N2,.,-0.1,3.5,.,-0.2,.
Cc1ccc(/C=N/Nc2nncc(-c3ccccc3)n2)o1,-0.6,-0.9,0.7,5.8,-1.2,-18.9
CN(CC(O)Cn1c2ccccc2c2ccccc21)S(C)(=O)=O (configuration not stated),24.9,-1.7,-0.8,-11.3,-1.0,6.4
Cc1cnn(C(=S)NCc2ccc(Cl)cc2)c1,73.6*,.,-7.7,68.0*,.,7.7
